One test relates to A549. As to the kind of experiment: In vitro cytotoxicity against A549 (human lung carcinoma) cell line. To be noted: read-out: ED50 (the source's name). It counts as functional.
The test system of the next test is SK-MEL-2. As to the kind of experiment: In vitro cytotoxicity against SK-MEL-2 (human melanoma) cell line. It counts as functional. The note with it: read-out: ED50 (the source's name).
Test [1] has as its system Mus musculus. As to the kind of experiment: Antitumor activity against Lewis lung carcinoma (LLC) cells transplanted s.c. into the auxiliary region of the BDF1 mice at a formulable dose of 0.06 mmol/kg/day. The format is functional. In outline:
(§1)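 LLC cells implanted sc in the axillary region of BDF1 mice. Dosing began 24 h later: ip injection on days 1, 5 and 9 in 5% DMSO/15% Cremophore in saline. Tumour length and width measured on day 17, with TV = L×W²/2. IR (%) = (mean control TV − mean treated TV)/mean control TV × 100.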

In a further test the test system is MCF7. The experiment in a line: In vitro cytotoxicity against MCF-7 (human breast carcinoma) cell line. The format is functional. To be noted: read-out: ED50 (the source's name).
For test [2], the system named is Mus musculus. As to the kind of experiment: Antitumor activity against Lewis lung carcinoma (LLC) cells transplanted s.c. into the auxiliary region of the BDF1 mice at a maximum tolerated dose of 0.3 mmol/kg/day. The format is functional. The essentials: (§2)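 BDF1 mice carried sc LLC grafts in the axillary region. Starting 24 h after implantation, doses were given ip on days 1, 5 and 9. Tumour length and width were measured on day 17 and TV = L×W²/2. Inhibition rate (%) was the reduction in mean TV relative to the control group.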

In test [3] the test system is Mus musculus. The experiment in a line: Antitumor activity against Lewis lung carcinoma (LLC) cells transplanted s.c. into the auxiliary region of the BDF1 mice at a formulable dose of 0.06 mmol/kg/day; Not active. The format is functional, organism-based. The essentials:
as §1

Test [4] concerns Mus musculus. The experiment in a line: Antitumor activity against Lewis lung carcinoma (LLC) cells transplanted s.c. into the auxiliary region of the BDF1 mice at a maximum tolerated dose of 0.42 mmol/kg/day. The format is functional. In outline:
as §2

The subject of test [5] is Mus musculus. As to the kind of experiment: Antitumor activity against Lewis lung carcinoma (LLC) cells transplanted s.c. into the auxiliary region of the BDF1 mice at a maximum tolerated dose of 0.36 mmol/kg/day. It counts as functional. In outline: as §2
Test [6] deals with Mus musculus. As to the kind of experiment: Antitumor activity against Lewis lung carcinoma (LLC) cells transplanted s.c. into the auxiliary region of the BDF1 mice at a maximum tolerated dose of 0.06 mmol/kg/day. The format is functional. In outline:
as §2

The record followed here is ChEMBL document CHEMBL1134988, “Prodrugs of 4'-demethyl-4-deoxypodophyllotoxin: synthesis and evaluation of the antitumor activity” (2002).

SMILES strings stand for the structures. Activity calls are given as the source filed them. The calls are words filed in the database; no cut-off is given here.

In the case of `COc1cc([C@@H]2c3cc4c(cc3C[C@H]3COC(=O)[C@@H]32)OCO4)cc(OC)c1OC` [DESOXYPODOPHYLLOTOXIN], the values for the EC50 in the test with A549, in the test on SK-MEL-2 and in the test with MCF7 were 23 nM, 14 nM and 11 nM, respectively. In the test on Mus musculus [1], this compound returned an Inhibition rate of 59%.

Take `COc1cc([C@@H]2c3cc4c(cc3C[C@H]3COC(=O)[C@@H]32)OCO4)cc(OC)c1O` [4'-DEMETHYLDEOXYPODOPHYLLOTOXIN]: the EC50 in the test with A549 is 15 nM; with SK-MEL-2, 12 nM; with MCF7, 18 nM. This compound also displayed an Inhibition rate with Mus musculus [1] of 13%.

Consider `COc1cc([C@@H]2c3cc4c(cc3C[C@H]3COC(=O)[C@@H]32)OCO4)cc(OC)c1OC(=O)CN`, for which the EC50 stood at 12 nM in the test with A549, 34 nM with SK-MEL-2 and 31 nM in the test on MCF7. The compound also displayed an Inhibition rate in the test on Mus musculus [2] of 33%.

Take `CCNC(=O)Oc1c(OC)cc([C@@H]2c3cc4c(cc3C[C@H]3COC(=O)[C@@H]32)OCO4)cc1OC`: the Inhibition rate entry in the test on Mus musculus [3] is “inactive”. In addition, the EC50 worked out at 132 nM with A549, 143 nM in the test with SK-MEL-2 and 142 nM in the test on MCF7.

For `COc1cc([C@@H]2c3cc4c(cc3C[C@H]3COC(=O)[C@@H]32)OCO4)cc(OC)c1OC(=O)NC(C)C`, the Inhibition rate entry with Mus musculus [3] is “inactive”. Further, the EC50 amounted to 153 nM in the test with A549, 165 nM in the test with SK-MEL-2 and 166 nM in the test on MCF7.

On to `COc1cc([C@@H]2c3cc4c(cc3C[C@H]3COC(=O)[C@@H]32)OCO4)cc(OC)c1OCc1ccc(N)cc1`, for which the values for the EC50 in the test on A549, in the test on SK-MEL-2 and in the test with MCF7 were 114 nM, 152 nM and 99 nM, respectively. The Inhibition rate in the test on Mus musculus [2] is reported as 80%.

On to `COc1cc([C@@H]2c3cc4c(cc3C[C@H]3COC(=O)[C@@H]32)OCO4)cc(OC)c1OC(=O)CCCCCCCN`, for which the EC50 is 74 nM with A549, 61 nM in the test on SK-MEL-2 and 69 nM in the test on MCF7. Moreover, the Inhibition rate in the test on Mus musculus [4] is on record as 80%.

As to `COc1cc([C@@H]2c3cc4c(cc3[C@@H](O[C@@H]3O[C@@H]5CO[C@@H](C)O[C@H]5[C@H](O)[C@H]3O)[C@H]3COC(=O)[C@H]23)OCO4)cc(OC)c1O` [ETOPOSIDE], the EC50 in the test with A549 amounted to 1900 nM. In the test on Mus musculus [1], this compound yielded an Inhibition rate of 78%.

Turning to `COc1cc([C@@H]2c3cc4c(cc3C[C@H]3COC(=O)[C@@H]32)OCO4)cc(OC)c1OC(=O)Nc1ccc(F)cc1`, the EC50 in the test with A549 was determined as 86 nM; in the test with SK-MEL-2, 78 nM; in the test with MCF7, 76 nM. In the test on Mus musculus [1], this compound showed an Inhibition rate of 69%.

For the compound `COc1cc([C@@H]2c3cc4c(cc3C[C@H]3COC(=O)[C@@H]32)OCO4)cc(OC)c1OC(=O)OCCCl`, the EC50 came out at 92 nM in the test with A549, 72 nM with SK-MEL-2 and 88 nM with MCF7.

For `COc1cc([C@@H]2c3cc4c(cc3C[C@H]3COC(=O)[C@@H]32)OCO4)cc(OC)c1OC(=O)CCN`, the EC50 in the test with A549 stood at 97 nM; in the test on SK-MEL-2, 79 nM; in the test with MCF7, 83 nM. This compound also showed an Inhibition rate in the test on Mus musculus [2] of 85%.

With `COc1cc([C@@H]2c3cc4c(cc3C[C@H]3COC(=O)[C@@H]32)OCO4)cc(OC)c1OC(=O)[C@@H](N)Cc1ccccc1`, the Inhibition rate in the test on Mus musculus [5] was determined as 80%. Besides, the EC50 in the test with A549 stood at 87 nM; with SK-MEL-2, 59 nM; in the test on MCF7, 72 nM.

For `COc1cc([C@@H]2c3cc4c(cc3C[C@H]3COC(=O)[C@@H]32)OCO4)cc(OC)c1OC(=O)NC1CCCCC1`, in the test on Mus musculus [3], the Inhibition rate result was “inactive”. Further, the EC50 in the test on A549 was found to be 163 nM; in the test on SK-MEL-2, 152 nM; in the test on MCF7 it was 197 nM.

For the compound `COc1cc([C@@H]2c3cc4c(cc3C[C@H]3COC(=O)[C@@H]32)OCO4)cc(OC)c1OC(=O)CCCCCN`, the EC50 in the test on A549 came to 89 nM; in the test with SK-MEL-2, 77 nM; in the test with MCF7 it was 72 nM. In the test with Mus musculus [6], the Inhibition rate amounted to 89%.

On to `COc1cc([C@@H]2c3cc4c(cc3C[C@H]3COC(=O)[C@@H]32)OCO4)cc(OC)c1OC(=O)NCCO`, for which the figures for the EC50 in the test with A549, in the test on SK-MEL-2 and with MCF7 were 62 nM, 59 nM and 46 nM, respectively. Further, the Inhibition rate with Mus musculus [1] was 95%.

`COc1cc([C@@H]2c3cc4c(cc3C[C@H]3COC(=O)[C@@H]32)OCO4)cc(OC)c1OC(=O)CCCN` had an Inhibition rate with Mus musculus [5] of 85%. The EC50 in the test with A549 was determined as 92 nM; with SK-MEL-2, 91 nM; in the test on MCF7 it was 89 nM.

For `COc1cc([C@@H]2c3cc4c(cc3C[C@H]3COC(=O)[C@@H]32)OCO4)cc(OC)c1OC(=O)[C@H](C)N`, the EC50 in the test with A549 was found to be 22 nM; in the test on SK-MEL-2 it was 9 nM; in the test on MCF7, 11 nM. The same compound gave an Inhibition rate with Mus musculus [2] of 41%.

Take `COc1ccc(NC(=O)Oc2c(OC)cc([C@@H]3c4cc5c(cc4C[C@H]4COC(=O)[C@@H]43)OCO5)cc2OC)cc1`: in the test with Mus musculus [3], the Inhibition rate result is “inactive”. The figures for the EC50 in the test on A549, in the test on SK-MEL-2 and with MCF7 were 96 nM, 89 nM and 93 nM, respectively.
